# Measured values reported in ChEMBL document CHEMBL2163232, “4-Phenyl-7-azaindoles as potent, selective and bioavailable IKK2 inhibitors demonstrating good in vivo efficacy” (Bioorg Med Chem Lett, 2012).
# pIC50: −log10 of the molar value. Calls of active or inactive are those of the source. The calls are words filed in the database; no cut-off is given here.
# Assays:
# [1] = Clearance in rat at 1 mg/kg, iv; assay type: ADME, organism-based; parameters: dose 1 mg/kg, route intravenous; conditions: in vivo
# Method in brief: (§1)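 Rat pharmacokinetics: 1 mg/kg given IV (n = 2) or orally (n = 1); clearance derived from the IV arm.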
# [2] = Half life in rat at 1 mg/kg, iv; assay type: ADME, organism-based; parameters: dose 1 mg/kg, route intravenous; conditions: in vivo; method in brief: as §1
# Blood [3] = assay: Inhibition of LPS-stimulated TNFalpha production in human Whole blood; assay type: functional, tissue-based
# [4] = target: T1, Inhibitor of nuclear factor kappa-B kinase subunit beta (Homo sapiens, UniProt O14920); assay: Inhibition of IKK2 in presence of 1 uM ATP
# T1 sequence (O14920 whole entry): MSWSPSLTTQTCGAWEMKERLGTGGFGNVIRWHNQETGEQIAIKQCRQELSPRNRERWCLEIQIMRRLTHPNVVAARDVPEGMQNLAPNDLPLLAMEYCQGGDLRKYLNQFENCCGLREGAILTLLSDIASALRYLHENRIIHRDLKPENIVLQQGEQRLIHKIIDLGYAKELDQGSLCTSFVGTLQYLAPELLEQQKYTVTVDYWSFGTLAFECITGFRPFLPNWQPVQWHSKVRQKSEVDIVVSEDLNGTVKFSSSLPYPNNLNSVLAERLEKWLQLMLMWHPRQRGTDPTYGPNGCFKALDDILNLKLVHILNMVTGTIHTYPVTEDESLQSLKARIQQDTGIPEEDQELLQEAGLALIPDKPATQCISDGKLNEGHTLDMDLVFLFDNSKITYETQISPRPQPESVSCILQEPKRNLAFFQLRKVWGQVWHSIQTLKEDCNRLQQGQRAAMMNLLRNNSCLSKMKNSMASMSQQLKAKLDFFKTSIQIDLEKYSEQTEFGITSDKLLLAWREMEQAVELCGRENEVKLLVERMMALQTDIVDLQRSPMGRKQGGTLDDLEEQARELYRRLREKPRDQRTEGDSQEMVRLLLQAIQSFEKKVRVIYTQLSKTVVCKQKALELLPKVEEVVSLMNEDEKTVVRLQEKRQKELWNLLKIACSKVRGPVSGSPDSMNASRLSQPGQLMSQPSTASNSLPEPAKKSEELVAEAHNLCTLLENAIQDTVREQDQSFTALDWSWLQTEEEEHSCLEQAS
# [5] = Oral bioavailability in rat at 1 mg/kg; assay type: ADME, organism-based; conditions: in vivo; method in brief: as §1
# [6] = target: T2, Inhibitor of nuclear factor kappa-B kinase subunit alpha (Homo sapiens, UniProt O15111); assay: Inhibition of IKK1 in presence of 1 uM ATP
# T2 sequence (O15111 whole entry): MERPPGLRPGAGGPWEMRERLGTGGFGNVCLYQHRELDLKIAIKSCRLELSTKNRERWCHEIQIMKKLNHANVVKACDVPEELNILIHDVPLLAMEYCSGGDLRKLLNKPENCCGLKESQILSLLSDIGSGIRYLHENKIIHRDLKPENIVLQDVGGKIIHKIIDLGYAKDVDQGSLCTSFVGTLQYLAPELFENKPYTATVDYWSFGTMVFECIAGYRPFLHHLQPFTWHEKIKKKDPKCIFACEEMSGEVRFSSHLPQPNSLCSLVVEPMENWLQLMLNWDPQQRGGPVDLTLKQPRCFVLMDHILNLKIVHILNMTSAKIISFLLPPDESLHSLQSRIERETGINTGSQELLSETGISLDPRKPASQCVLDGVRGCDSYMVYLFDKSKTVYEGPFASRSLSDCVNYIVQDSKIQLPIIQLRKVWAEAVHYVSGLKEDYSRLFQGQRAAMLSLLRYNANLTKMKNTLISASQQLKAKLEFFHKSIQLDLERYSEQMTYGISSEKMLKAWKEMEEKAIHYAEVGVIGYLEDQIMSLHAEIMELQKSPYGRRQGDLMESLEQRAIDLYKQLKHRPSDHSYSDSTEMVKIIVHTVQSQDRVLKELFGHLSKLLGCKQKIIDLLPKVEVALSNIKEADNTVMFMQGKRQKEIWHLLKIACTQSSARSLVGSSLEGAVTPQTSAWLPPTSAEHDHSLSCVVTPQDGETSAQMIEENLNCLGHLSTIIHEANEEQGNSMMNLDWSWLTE
# [7] = Volume of distribution in rat; assay type: ADME, organism-based; conditions: in vivo; method in brief: as §1
# Cytochrome P450 3A4 = Cytochrome P450 3A4 (Homo sapiens, UniProt P08684); assay: inhibition of CYP3A4; assay type: ADME
# [8] = target: T1, Inhibitor of nuclear factor kappa-B kinase subunit beta; assay: Inhibition of IKK2 in human A549 cells assessed as inhibition of TNFalpha-induced NFKB activation; assay type: cell-based
# [9] = target: Voltage-gated inwardly rectifying potassium channel KCNH2 (Homo sapiens, UniProt Q12809); assay: Inhibition of human ERG
# [10] = Aqueous solubility of the compound; assay type: physicochemical; conditions: aqueous solution
# Cytochrome P450 2C9 = Cytochrome P450 2C9 (Homo sapiens, UniProt P11712); assay: inhibition of CYP2C9; assay type: ADME
# [11] = Fraction unbound in human plasma; assay type: ADME, cell-free
# Rattus norvegicus [12] = assay: Antiinflammatory activity in po dosed Lewis rat assessed as inhibition of LPS-induced neutrophil lung infiltration compound administered 30 mins before LPS challenge relative to vehicle-treated control; assay type: functional
# Method in brief: (§2)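 Male Lewis rats (n = 4 per group, vehicle included) dosed orally at 10, 30 and 100 µmol/kg in 2% DMSO/0.5% methylcellulose with NaOH, 30 min before 20 min exposure to aerosolized 0.1 mg/ml E. coli 026:B6 LPS. Neutrophils in BAL fluid counted 4 h post-LPS by differential (Diff-Quick) and haemocytometer counts. Results given as % inhibition versus vehicle, ED50 derived; ANOVA with Dunnett's test.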
# Hepatocyte [13] = assay: Intrinsic clearance in human hepatocytes; assay type: ADME, cell-based, Liver
# Blood [14] = assay: Inhibition of LPS-stimulated TNFalpha production in rat Whole blood; assay type: functional, tissue-based
# Cytochrome P450 1A2 = target: T3, Cytochrome P450 1A2 (Homo sapiens, UniProt P05177); assay: inhibition of CYP1A2; assay type: ADME
# T3 sequence (P05177 whole entry): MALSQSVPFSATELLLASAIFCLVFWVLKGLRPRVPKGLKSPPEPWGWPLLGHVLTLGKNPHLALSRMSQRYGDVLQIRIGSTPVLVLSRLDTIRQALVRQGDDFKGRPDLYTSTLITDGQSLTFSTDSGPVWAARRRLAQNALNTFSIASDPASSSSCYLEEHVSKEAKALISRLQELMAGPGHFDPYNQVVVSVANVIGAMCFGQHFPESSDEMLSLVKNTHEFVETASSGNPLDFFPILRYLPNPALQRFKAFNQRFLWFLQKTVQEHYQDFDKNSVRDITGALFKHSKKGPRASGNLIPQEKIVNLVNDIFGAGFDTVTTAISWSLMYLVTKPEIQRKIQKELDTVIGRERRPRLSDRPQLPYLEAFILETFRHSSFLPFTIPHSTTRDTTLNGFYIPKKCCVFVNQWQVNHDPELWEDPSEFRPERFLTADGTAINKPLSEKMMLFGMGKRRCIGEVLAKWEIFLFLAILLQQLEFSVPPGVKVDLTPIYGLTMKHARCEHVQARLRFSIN
# Cytochrome P450 2D6 = Cytochrome P450 2D6 (Homo sapiens, UniProt P10635); assay: inhibition of CYP2D6; assay type: ADME
# Rattus norvegicus [15] = assay: Antiinflammatory activity in Lewis rat assessed as inhibition of LPS-induced neutrophil lung infiltration at 30 umol/kg, po administered 30 mins before LPS challenge relative to vehicle-treated control; assay type: functional, organism-based; method in brief: as §2
# [16] = Plasma protein binding in rat; assay type: ADME, cell-free; conditions: read-out: PPB (converted)
# [17] = Plasma protein binding in human; assay type: ADME, cell-free; conditions: read-out: PPB (converted)
# Hepatocyte [18] = assay: Intrinsic clearance in rat hepatocytes; assay type: ADME, cell-based, Liver
# Albumin = Albumin (Homo sapiens, UniProt P02768); assay: Binding affinity to human serum albumin; assay type: ADME; conditions: isolated protein
# Chain of Albumin (P02768 whole entry): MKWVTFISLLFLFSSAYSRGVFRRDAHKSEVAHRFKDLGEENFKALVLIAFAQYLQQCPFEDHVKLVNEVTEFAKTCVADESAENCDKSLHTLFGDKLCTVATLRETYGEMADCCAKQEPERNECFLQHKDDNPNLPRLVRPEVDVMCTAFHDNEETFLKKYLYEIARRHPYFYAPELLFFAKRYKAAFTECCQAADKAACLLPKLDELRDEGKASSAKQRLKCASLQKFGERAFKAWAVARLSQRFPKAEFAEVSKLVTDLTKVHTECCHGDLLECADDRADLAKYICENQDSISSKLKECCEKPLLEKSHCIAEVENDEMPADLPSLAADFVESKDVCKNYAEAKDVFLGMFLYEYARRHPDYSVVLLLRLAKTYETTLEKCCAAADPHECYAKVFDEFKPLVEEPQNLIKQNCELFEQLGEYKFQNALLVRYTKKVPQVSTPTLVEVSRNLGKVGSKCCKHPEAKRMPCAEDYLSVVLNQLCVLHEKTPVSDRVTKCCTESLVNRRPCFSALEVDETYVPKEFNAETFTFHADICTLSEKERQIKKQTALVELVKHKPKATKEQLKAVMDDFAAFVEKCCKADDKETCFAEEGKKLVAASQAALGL
# Chain of Cytochrome P450 3A4 (P08684 whole entry): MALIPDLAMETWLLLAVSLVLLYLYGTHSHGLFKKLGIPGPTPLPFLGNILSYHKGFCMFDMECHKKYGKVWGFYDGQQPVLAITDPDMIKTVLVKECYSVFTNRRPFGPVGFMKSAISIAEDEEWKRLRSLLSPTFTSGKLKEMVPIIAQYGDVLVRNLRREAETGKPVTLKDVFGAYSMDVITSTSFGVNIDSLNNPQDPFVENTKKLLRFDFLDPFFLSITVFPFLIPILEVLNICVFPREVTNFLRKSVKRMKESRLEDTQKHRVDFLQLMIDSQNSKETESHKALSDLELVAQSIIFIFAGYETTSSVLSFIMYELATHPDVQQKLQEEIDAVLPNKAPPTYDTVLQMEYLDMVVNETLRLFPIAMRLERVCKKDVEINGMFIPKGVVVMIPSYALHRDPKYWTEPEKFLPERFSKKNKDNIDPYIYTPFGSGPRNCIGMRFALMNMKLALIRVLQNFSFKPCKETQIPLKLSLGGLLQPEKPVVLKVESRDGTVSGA
# Chain of Voltage-gated inwardly rectifying potassium channel KCNH2 (Q12809 whole entry): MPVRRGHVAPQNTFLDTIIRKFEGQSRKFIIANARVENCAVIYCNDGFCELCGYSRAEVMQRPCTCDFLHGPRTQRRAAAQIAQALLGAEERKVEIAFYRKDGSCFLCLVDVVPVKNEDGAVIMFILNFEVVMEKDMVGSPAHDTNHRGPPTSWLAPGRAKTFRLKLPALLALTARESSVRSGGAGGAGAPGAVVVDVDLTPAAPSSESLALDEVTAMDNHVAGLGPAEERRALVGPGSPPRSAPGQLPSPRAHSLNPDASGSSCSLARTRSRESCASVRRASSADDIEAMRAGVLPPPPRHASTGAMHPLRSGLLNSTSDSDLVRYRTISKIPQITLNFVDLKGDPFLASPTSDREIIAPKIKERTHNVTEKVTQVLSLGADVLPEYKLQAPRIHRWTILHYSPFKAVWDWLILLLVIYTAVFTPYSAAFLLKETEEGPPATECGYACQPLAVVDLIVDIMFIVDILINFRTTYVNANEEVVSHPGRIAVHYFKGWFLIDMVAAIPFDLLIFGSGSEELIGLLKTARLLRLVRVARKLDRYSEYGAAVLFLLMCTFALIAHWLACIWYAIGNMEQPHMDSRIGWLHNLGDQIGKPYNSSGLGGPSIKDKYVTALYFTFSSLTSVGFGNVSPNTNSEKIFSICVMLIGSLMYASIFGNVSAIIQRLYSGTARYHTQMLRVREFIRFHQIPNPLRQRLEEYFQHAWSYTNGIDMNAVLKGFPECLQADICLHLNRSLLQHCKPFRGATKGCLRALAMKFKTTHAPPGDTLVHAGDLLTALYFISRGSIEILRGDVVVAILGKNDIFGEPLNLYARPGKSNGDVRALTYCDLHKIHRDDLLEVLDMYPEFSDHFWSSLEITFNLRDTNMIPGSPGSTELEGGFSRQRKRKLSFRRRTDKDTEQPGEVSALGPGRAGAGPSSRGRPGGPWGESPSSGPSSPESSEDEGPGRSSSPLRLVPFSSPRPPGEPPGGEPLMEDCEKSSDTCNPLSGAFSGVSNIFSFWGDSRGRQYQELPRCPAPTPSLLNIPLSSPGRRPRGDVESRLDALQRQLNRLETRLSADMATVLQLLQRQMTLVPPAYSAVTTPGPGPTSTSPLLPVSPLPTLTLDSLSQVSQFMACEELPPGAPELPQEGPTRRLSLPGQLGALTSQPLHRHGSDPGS
# Chain of Cytochrome P450 2D6 (P10635 whole entry): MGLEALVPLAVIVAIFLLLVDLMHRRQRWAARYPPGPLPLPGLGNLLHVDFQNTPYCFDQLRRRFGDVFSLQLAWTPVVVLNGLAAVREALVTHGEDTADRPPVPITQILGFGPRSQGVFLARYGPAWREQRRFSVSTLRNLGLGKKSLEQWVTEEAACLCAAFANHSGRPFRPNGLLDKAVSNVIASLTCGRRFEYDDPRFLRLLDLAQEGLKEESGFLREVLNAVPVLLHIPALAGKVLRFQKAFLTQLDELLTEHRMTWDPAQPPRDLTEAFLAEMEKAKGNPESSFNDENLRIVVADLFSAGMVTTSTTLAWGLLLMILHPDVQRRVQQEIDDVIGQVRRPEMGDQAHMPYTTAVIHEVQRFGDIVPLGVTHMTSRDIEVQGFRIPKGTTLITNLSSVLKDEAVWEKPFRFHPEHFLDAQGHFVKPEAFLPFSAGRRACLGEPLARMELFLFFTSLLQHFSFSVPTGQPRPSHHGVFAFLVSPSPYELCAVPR
# Chain of Cytochrome P450 2C9 (P11712 whole entry): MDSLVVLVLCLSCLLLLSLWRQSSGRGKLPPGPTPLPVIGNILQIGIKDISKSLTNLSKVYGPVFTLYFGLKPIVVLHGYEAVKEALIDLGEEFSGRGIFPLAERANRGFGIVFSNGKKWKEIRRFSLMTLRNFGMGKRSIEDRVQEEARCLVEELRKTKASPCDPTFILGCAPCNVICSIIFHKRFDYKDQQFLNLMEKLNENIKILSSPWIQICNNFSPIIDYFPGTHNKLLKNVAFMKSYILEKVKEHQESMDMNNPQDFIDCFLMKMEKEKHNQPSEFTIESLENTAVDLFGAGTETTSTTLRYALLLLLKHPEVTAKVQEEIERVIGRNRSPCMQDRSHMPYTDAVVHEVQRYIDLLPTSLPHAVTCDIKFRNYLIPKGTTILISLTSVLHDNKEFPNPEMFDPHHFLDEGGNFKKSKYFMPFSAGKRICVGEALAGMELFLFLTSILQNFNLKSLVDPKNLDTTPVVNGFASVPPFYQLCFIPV
pIC50 (Blood [3]),pIC50 [4],pIC50 [6],Structure (SMILES),further results
5.90,7.70,6.50,C[C@@H](CO)NS(=O)(=O)c1ccc(-c2ccnc3[nH]c(C(F)(F)F)cc23)cc1,clearance [1]: 7 mL/min/kg; half-life [2]: 192 min; bioavailability [5]: 83%
6.00,8.00,6.70,Cc1cc2c(-c3ccc(S(=O)(=O)NCC(C)(C)O)cc3)ccnc2[nH]1,clearance [1]: 70 mL/min/kg; half-life [2]: 36 min; bioavailability [5]: 32%
5.80,8.10,6.40,CC(C)c1cc2c(-c3ccc(S(=O)(=O)NCCO)cc3)ccnc2[nH]1,Vd [7]: 0.8 L/kg; clearance [1]: 39 mL/min/kg; half-life [2]: 27 min; bioavailability [5]: 18%
6.30,8.10,6.60,C[C@@H](CO)NS(=O)(=O)c1ccc(-c2ccnc3[nH]c(C4CC4)cc23)cc1,clearance [1]: 15 mL/min/kg; half-life [2]: 54 min; bioavailability [5]: 29%
6.60,8.40,8.20,O=S1(=O)CCC(NS(=O)(=O)c2ccc(-c3ccnc4[nH]c(C5CC5)cc34)cc2)CC1,–
5.90,7.80,7.30,O=S1(=O)CCC(NS(=O)(=O)c2ccc(-c3ccnc4[nH]c(Cn5ccnn5)cc34)cc2)CC1,–
6.20,7.80,7.50,O=S1(=O)CCC(NS(=O)(=O)c2ccc(-c3ccnc4[nH]c(C5CCNCC5)cc34)cc2)CC1,–
5.60,7.80,6.70,O=S(=O)(NCCO)c1ccc(-c2ccnc3[nH]c(C(F)(F)F)cc23)cc1,–
6.00,8.20,6.50,CC(C)(O)CNS(=O)(=O)c1ccc(-c2ccnc3[nH]c(C4CC4)cc23)cc1,clearance [1]: 14 mL/min/kg; half-life [2]: 42 min; bioavailability [5]: 100%
5.50,6.10,6.80,Cc1cc2c(-c3ncc(S(=O)(=O)NC4CCS(=O)(=O)CC4)cn3)ccnc2[nH]1,–
6.40,7.90,8.10,Cc1cc2c(-c3ccc(S(=O)(=O)NC4CCS(=O)(=O)CC4)nc3)ccnc2[nH]1,–
6.40,8.30,8.20,CCc1cc2c(-c3ccc(S(=O)(=O)NC4CCS(=O)(=O)CC4)cc3)ccnc2[nH]1,–
5.60,–,–,Cc1cc2c(-c3ccc(S(=O)(=O)NCCO)cc3)ccnc2[nH]1,–
5.90,7.70,7.00,CN(C)Cc1cc2c(-c3ccc(S(=O)(=O)NC4CCS(=O)(=O)CC4)cc3)ccnc2[nH]1,–
5.90,8.10,6.70,O=S(=O)(NCCO)c1ccc(-c2ccnc3[nH]c(C4CC4)cc23)cc1,Vd [7]: 0.6 L/kg; clearance [1]: 13 mL/min/kg; pIC50 (Cytochrome P450 3A4): < 5.00; pIC50 [8]: 6.70; half-life [2]: 36 min; pIC50 [9]: < 4.30; solubility [10]: 64 µM; pIC50 (Cytochrome P450 2C9): 5.15; fraction unbound [11]: 0.07; ED50 (Rattus norvegicus [12]): 28.2 µmol/kg; inhibition (Rattus norvegicus [12]): Dose-dependent effect; CLH (Hepatocyte [13]): < 1 mL/min/g; pIC50 (Blood [14]): 5.20; pIC50 (Cytochrome P450 1A2): < 5.00; pIC50 (Cytochrome P450 2D6): < 5.00; inhibition (Rattus norvegicus [15]): Active; bioavailability [5]: 49%; fraction unbound [16]: 0.024; fraction unbound [17]: 0.066; CLH (Hepatocyte [18]): < 1 mL/min/g
6.00,7.10,7.10,Cc1cc2c(-c3ccc(S(=O)(=O)NC4CCS(=O)(=O)CC4)cn3)ccnc2[nH]1,–
6.40,–,–,Cc1cc2c(-c3ccc(S(=O)(=O)NC4CCS(=O)(=O)CC4)cc3)ccnc2[nH]1,–
6.00,7.70,6.10,CC(C)(C)c1cc2c(-c3ccc(S(=O)(=O)NCCO)cc3)ccnc2[nH]1,–
6.20,8.10,7.60,CC(C)(C)c1cc2c(-c3ccc(S(=O)(=O)NC4CCS(=O)(=O)CC4)cc3)ccnc2[nH]1,–
5.50,–,–,Cc1cc2c(-c3ccc(S(=O)(=O)N(C)CCO)cc3)ccnc2[nH]1,pIC50 [8]: 6.10; Activity (Albumin): 91%
6.60,8.20,8.20,CC(C)c1cc2c(-c3ccc(S(=O)(=O)NC4CCS(=O)(=O)CC4)cc3)ccnc2[nH]1,–
